Each block holds one compound with its values, some of them ahead of it.
Key:
[1] = Displacement of [3H]SCH23390 from D1 like receptor in pig striatal tissue by topcount scintillation counting; type: tissue-based, Sus scrofa, Striatum
Method in brief: (§1)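 Porcine striatal membranes (P2 pellet, washed in 50 mM Tris pH 7.4), 75 µg protein per tube in 50 mM Hepes, 4 mM MgCl2, pH 7.4. Nonspecific binding was defined with 5 µM butaclamol. Incubation was 37 °C for 30 min, then filtration and scintillation counting. Ki was derived by Cheng-Prusoff and D2/D1 Ki compared.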

[2] = Displacement of [3H]spiperone from D2 like receptor in pig striatal tissue by topcount scintillation counting; type: tissue-based, Sus scrofa, Striatum; method in brief: as §1
[3] = organism: Sus scrofa; assay: Selectivity ratio of Ki for pig D2-like receptor to Ki for pig D1-like receptor
Method in brief: as §1, with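 “7.4. D1-like sites were labelled with 1 nM [3H]SCH-23390. D2-like sites were labelled with 0.15 nM [3H]spiperone plus 50 nM ketanserin.” for “7.4.”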

[4] = molecular target: T1, Alpha-2C adrenergic receptor (Homo sapiens, UniProt P18825); assay: Binding affinity to adrenergic Alpha-2C receptor
T1 sequence (P18825 whole entry): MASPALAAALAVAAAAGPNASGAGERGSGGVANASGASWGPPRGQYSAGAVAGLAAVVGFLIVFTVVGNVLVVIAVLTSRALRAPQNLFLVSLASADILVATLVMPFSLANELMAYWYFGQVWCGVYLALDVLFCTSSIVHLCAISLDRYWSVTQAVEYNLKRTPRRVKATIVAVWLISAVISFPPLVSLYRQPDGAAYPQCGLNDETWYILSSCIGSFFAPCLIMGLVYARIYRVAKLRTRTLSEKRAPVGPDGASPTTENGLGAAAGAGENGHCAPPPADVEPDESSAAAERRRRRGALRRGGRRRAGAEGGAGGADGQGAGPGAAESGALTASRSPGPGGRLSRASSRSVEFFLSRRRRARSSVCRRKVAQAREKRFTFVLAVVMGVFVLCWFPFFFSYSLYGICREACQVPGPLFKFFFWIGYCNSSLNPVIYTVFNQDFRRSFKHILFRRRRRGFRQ

[5] = molecular target: T2, Alpha-2B adrenergic receptor (Homo sapiens, UniProt P18089); assay: Binding affinity to adrenergic alpha2B receptor
T2 sequence (P18089 whole entry): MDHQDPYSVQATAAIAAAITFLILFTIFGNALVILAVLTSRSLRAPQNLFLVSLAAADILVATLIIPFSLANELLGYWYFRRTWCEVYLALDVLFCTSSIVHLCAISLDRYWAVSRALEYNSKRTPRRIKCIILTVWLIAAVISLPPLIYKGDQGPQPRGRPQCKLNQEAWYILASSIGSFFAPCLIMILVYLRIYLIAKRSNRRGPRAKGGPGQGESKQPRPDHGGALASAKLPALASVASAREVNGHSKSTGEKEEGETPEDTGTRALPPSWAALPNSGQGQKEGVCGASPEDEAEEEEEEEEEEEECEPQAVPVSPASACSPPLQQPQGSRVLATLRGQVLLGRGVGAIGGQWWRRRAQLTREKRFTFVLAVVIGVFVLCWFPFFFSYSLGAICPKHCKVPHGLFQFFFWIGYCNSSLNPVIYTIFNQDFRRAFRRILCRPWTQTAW

[6] = molecular target: Kappa-type opioid receptor (Homo sapiens, UniProt P41145); assay: Binding affinity to […] opioid receptor
[7] = molecular target: 5-hydroxytryptamine receptor 7 (Homo sapiens, UniProt P34969); assay: Binding affinity to 5HT7 receptor
[8] = molecular target: T3, D(1A) dopamine receptor (Homo sapiens, UniProt P21728); assay: Agonist activity at human D1 receptor assessed as cAMP accumulation; type: functional
[9] = molecular target: T4, Alpha-2A adrenergic receptor (Homo sapiens, UniProt P08913); assay: Binding affinity to adrenergic alpha2A receptor
T4 sequence (P08913 whole entry): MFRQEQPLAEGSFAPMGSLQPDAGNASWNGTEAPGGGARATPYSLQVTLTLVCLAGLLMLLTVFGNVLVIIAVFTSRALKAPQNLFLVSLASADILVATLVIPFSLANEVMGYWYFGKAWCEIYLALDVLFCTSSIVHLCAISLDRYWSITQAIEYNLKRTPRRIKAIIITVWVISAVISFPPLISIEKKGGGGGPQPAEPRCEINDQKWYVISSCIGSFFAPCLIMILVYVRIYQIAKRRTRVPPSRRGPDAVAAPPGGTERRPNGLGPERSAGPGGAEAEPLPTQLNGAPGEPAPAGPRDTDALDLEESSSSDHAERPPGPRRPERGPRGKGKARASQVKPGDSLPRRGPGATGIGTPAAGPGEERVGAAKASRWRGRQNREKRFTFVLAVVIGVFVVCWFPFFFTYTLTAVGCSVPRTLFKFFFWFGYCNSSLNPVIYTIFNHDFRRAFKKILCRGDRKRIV

[10] = molecular target: T5, Alpha-1A adrenergic receptor (Homo sapiens, UniProt P35348); assay: Binding affinity to adrenergic alpha1A receptor
T5 sequence (P35348 whole entry): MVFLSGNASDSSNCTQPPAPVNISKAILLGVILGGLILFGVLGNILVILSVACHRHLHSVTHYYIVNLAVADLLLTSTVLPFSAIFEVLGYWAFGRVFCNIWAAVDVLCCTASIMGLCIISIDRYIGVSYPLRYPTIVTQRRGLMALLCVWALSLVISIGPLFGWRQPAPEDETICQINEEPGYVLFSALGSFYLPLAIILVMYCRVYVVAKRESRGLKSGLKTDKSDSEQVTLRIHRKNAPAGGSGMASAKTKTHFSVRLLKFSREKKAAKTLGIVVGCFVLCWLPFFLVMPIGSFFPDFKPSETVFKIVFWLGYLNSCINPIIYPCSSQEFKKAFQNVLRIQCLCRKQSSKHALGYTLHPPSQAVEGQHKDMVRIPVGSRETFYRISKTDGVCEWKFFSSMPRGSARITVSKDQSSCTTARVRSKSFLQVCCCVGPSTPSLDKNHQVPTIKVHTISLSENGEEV

[11] = molecular target: T6, D(4) dopamine receptor (Homo sapiens, UniProt P21917); assay: Binding affinity to dopamine D4 receptor
T6 sequence (P21917 whole entry): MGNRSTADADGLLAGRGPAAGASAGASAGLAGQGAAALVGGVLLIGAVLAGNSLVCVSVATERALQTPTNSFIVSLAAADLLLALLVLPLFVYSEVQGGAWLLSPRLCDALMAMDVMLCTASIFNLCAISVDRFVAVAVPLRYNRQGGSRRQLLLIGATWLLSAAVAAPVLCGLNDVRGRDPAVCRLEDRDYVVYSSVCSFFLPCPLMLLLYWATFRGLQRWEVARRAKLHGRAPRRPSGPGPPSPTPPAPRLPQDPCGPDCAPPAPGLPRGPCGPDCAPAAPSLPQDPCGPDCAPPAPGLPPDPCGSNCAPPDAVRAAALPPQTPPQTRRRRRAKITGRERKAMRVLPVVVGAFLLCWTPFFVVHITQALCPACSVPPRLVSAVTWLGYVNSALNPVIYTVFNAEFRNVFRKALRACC

[12] = molecular target: T3, D(1A) dopamine receptor; assay: Binding affinity to dopamine D1 receptor
[13] = molecular target: T7, 5-hydroxytryptamine receptor 3A (Homo sapiens, UniProt P46098); assay: Binding affinity to 5HT3 receptor
T7 sequence (P46098 whole entry): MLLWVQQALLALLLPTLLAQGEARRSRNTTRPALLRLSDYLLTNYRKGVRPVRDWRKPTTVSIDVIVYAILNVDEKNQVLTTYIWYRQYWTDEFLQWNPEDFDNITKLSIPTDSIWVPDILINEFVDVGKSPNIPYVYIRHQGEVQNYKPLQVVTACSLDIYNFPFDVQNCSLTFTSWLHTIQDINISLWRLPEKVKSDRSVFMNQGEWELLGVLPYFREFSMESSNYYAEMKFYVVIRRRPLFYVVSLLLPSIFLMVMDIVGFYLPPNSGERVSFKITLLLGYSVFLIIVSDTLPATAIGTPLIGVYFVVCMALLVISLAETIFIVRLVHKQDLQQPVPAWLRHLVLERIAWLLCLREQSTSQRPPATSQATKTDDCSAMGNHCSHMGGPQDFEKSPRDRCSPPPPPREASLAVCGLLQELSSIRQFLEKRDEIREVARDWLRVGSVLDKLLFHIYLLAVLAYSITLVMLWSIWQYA

[14] = molecular target: D(1B) dopamine receptor (Homo sapiens, UniProt P21918); assay: Binding affinity to dopamine D5 receptor
[15] = molecular target: D(3) dopamine receptor (Homo sapiens, UniProt P35462); assay: Binding affinity to dopamine D3 receptor
D(3) dopamine receptor, sequence (P35462 whole entry): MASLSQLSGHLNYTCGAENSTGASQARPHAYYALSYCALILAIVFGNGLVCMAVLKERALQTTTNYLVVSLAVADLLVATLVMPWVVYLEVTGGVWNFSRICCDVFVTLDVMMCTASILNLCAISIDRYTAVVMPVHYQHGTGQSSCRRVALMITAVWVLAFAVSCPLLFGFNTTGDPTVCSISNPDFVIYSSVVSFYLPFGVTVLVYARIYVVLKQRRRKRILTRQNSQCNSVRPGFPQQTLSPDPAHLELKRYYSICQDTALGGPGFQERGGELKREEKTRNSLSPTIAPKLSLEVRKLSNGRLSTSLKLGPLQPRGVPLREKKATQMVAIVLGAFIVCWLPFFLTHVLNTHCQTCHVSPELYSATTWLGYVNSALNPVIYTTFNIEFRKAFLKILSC

T3 sequence (P21728 whole entry): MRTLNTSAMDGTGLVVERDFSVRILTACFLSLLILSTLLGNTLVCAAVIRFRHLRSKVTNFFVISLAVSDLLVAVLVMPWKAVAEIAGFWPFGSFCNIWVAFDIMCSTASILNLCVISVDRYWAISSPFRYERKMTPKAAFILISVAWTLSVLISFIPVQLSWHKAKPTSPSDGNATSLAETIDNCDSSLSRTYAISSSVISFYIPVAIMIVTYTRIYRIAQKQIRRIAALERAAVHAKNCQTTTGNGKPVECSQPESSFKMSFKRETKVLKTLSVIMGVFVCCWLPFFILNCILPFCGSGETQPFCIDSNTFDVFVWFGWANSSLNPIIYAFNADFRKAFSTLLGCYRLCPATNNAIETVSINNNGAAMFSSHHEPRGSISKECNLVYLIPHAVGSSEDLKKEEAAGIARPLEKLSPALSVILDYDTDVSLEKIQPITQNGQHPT
Kappa-type opioid receptor, sequence (P41145 whole entry): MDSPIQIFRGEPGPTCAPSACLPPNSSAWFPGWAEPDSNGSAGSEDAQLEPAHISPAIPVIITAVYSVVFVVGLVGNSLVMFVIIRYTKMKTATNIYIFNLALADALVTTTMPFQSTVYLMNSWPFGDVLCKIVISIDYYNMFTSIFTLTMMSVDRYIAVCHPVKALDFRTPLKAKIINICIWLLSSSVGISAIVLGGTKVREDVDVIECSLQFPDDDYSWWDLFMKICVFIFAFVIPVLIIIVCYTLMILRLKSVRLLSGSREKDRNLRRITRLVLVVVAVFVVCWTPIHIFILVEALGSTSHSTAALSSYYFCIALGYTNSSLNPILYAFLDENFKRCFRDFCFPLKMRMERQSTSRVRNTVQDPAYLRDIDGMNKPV
D(1B) dopamine receptor, sequence (P21918 whole entry): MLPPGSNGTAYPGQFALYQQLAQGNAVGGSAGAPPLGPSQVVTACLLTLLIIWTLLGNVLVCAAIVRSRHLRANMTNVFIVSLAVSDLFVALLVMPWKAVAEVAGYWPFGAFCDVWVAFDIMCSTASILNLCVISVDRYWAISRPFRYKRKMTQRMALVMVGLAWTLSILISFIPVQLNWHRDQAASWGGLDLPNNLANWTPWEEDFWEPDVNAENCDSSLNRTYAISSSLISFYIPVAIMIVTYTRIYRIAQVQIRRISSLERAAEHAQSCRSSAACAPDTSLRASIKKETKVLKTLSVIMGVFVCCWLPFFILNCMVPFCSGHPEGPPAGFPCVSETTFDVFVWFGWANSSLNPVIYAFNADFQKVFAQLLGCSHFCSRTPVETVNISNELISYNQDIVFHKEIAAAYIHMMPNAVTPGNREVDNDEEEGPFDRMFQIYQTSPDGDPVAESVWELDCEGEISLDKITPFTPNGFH
5-hydroxytryptamine receptor 7, sequence (P34969 whole entry): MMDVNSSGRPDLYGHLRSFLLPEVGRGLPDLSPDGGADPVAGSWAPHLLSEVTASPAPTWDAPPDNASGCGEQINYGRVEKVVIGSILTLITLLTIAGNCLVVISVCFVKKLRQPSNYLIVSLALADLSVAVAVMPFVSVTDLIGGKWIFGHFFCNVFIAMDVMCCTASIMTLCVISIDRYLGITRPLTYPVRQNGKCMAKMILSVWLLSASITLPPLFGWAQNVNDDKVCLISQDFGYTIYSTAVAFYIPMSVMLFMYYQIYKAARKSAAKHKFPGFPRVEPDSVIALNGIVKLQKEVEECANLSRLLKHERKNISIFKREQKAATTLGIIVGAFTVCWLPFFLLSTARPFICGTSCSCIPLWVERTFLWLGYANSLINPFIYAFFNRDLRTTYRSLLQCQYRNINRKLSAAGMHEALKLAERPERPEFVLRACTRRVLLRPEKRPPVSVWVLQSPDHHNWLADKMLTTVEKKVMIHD

Ki [1]: 0.79 nM
SMILES: CN1CCc2cc(Cl)c(O)cc2[C@@H](c2ccccc2)C1 [SCH-23390]

SMILES: Oc1ccc2c(c1O)CC[C@@H]1CCNC[C@H]21 (relative stereo)
Ki [1]: 6800 nM
Ki [2]: 2800 nM
Selectivity Index [3]: 0.4

SMILES: Oc1ccc2c(c1O)CC[C@@H]1CCNC[C@@H]21 (relative stereo)
Ki [1]: 850 nM
Ki [2]: 670 nM
Selectivity Index [3]: 0.8

SMILES: Oc1ccc2c(c1O)C[C@@H](c1ccccc1)[C@@H]1CCNC[C@@H]21
Ki [4]: 1.1 nM
Ki [5]: 6.4 nM
Ki [6]: 820 nM
Ki [7]: 220 nM
Ki [1]: 6 nM
EC50 [8]: 0.64 nM
Ki [9]: 3.5 nM
Ki [10]: 340 nM
Ki [11]: 2650 nM
Ki [12]: 18 nM
Ki [2]: 440 nM
Ki [13]: 870 nM
Ki [14]: 2.8 nM
Ki [15]: 130 nM
